From publication PMC3074966 (European journal of medicinal chemistry, 2010)

How the values were obtained:
[1] = test system: panel of five human cell lines (HeLa, A549, HL-60, Jurkat, K562); assay: Antiproliferative assay, summary over the cell line panel; type: cell-based
[2] = test system: HeLa cells; assay: Mitochondrial membrane potential; type: cell-based, human; settings: 24 and 48 h
[3] = test system: HeLa cells; assay: Western blot analysis; type: cell-based, human
[4] = test system: HeLa cells; assay: ROS production; type: cell-based, human; settings: 24 and 48 h, HE and H2-DCFDA
[5] = test system: caspase-3 in HeLa cells; assay: Caspase-3 assay; type: cell-based, human; settings: 24 and 48 h
[6] = test system: Jurkat cells; assay: Flow cytometric analysis of cell cycle distribution; type: cell-based, human; settings: after 48 h of treatment (data not shown)
Summary of the method: (§1)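 Exponentially growing cells (5 × 10⁵) were exposed to varying concentrations of test compound for 24 and 48 h. They were then collected and fixed in ice-cold 70% ethanol, then treated with lysis buffer containing RNase A and 0.1% Triton X-100. Cells were stained with propidium iodide and analysed by flow cytometry, with sub-G1 (hypodiploid) DNA content scored at 48 h.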

[7] = test system: HeLa cells; assay: as above; type: cell-based, human; settings: after 48 h of treatment (data not shown)
Summary of the method: as §1

[8] = test system: HeLa cells; assay: Annexin-V/PI assay; type: cell-based, human; settings: 24 h, compared with control
[9] = average antiproliferative activity

`COc1cc(C(=O)c2sc3ccccc3c2-c2ccccc2)cc(OC)c1OC` [Compound 3a, (3,4,5-Trimethoxyphenyl)(3-phenylbenzo[b]thiophen-2-yl) methanone] was tested, and the IC50 ([1]; Homo sapiens, read-out: IC50 against HeLa, HL-60, Jurkat and K562 cells) was 1500 to 2100 nM.

With `COc1ccc(Nc2c(C(=O)c3cc(OC)c(OC)c(OC)c3)sc3ccccc23)cc1` [Compound 4d, (3-(4-Methoxyphenylamino)benzo[b]thiophen-2-yl)(3,4,5-trimethoxyphenyl)methanone] the “loss in activity relative to unsubstituted 4a” value [1, 9] was ~50%.

With `CCOc1ccc(Nc2c(C(=O)c3cc(OC)c(OC)c(OC)c3)sc3ccccc23)cc1` [Compound 4e, (3-(4-Ethoxyphenylamino)benzo[b]thiophen-2-yl)(3,4,5-trimethoxyphenyl)methanone] the “fold increase in activity relative to unsubstituted 4a” value [1, 9] was 5 fold, the “fold difference in average antiproliferative activity between 4e and 4d” value ([1]; most active vs least active 3-anilino derivative) was 9 fold and the “fold lower IC50 than 3k” value ([1]; over the five cell lines) was 2- to 15 fold. For the same compound, the “mitochondrial membrane potential (Rho 123 fluorescence)” value [2] was “reduction of Rho 123 fluorescence intensity”, the “expression of Bax” value [3] was “remained unchanged” and the “expression of Bcl-2” value [3] was “slight decrease”. For the same compound, the “cyclin B1 expression” value ([3]; 24 or 48 h) was “concentration-dependent increase”, the “phosphatase cdc25c (phosphorylation state)” value ([3]; 24 or 48 h) was “slower migrating forms of phosphatase cdc25c were present” and the “89 kDa cleaved fragment of PARP” value ([3]; 24 h and 48 h) was “increased”. The “expression of p53” value ([3]; increasing concentrations) was “no difference”, the “production of ROS” value [4] was “induces the production of large amounts of ROS” and the “activation of caspase-3” value [5] was “activation of caspase-3 in a time- and concentration-dependent manner”. For the same compound, the “hypodiploid peak (sub-G1) indicative of apoptosis” value [6] was “appeared in both cell lines”, the “hypodiploid peak (sub-G1) indicative of apoptosis” value [7] was “appeared in both cell lines” and the annexin-V positive cells [8] was “induced an accumulation of annexin-V positive cells”.

With `CCOc1ccc(Nc2c(C(=O)c3cc(OC)c(OC)c(OC)c3)sc3cc(C)ccc23)cc1` [Compound 4g, (3-(4-Ethoxyphenylamino)-6-methylbenzo[b]thiophen-2-yl) (3,4,5-trimethoxyphenyl)methanone] the “fold less potent than 4e” value ([1]; over the five cell lines) was 4- to 20 fold.
